Laboratory results published in ChEMBL document CHEMBL4138314, “Synthesis and Evaluation of N-Phenyl-3-sulfamoyl-benzamide Derivatives as Capsid Assembly Modulators Inhibiting Hepatitis B Virus (HBV)” (J Med Chem, 2018).
In brackets after ≈: the same amount, converted by molar mass.

Key:
HBV genotype D = assay: Antiviral activity against HBV genotype D infected in human HepG2.2.15 cells assessed as inhibition of viral DNA level treated twice for 3 days measured after 6 days by real time PCR; format: functional, organism-based; conditions: Hepatitis B virus
Hepatitis B virus [1] = assay: Induction of HBV capsid core protein CP149 aggregation assessed as ratio between area under the curve for observed amount of core dimer and area under the curve for aggregated core protein at 20 uM after 24 hrs by size exclusion chromatographic analysis
Outline: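 Recombinant HBV core assembly domain (aa 1–149, Cp149) was incubated with compound at 20 µM for 24 h, with a no-compound control run in parallel. Size exclusion chromatography gave the ratio of Cp149 dimer AUC to aggregated Cp149 AUC.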

[2] = Cytotoxicity against human HepG2 cells after 4 days by resazurin assay; format: cell-based
Hepatitis B virus [3] = assay: Antiviral activity against Hepatitis B virus infected in human HepG2.117 cells assessed as inhibition of viral DNA level after 3 days by real time PCR; format: functional, organism-based; conditions: HepG2.117, 72 h
[4] = Drug metabolism in human liver microsomes at 1 uM after 15 mins by LC-MS/MS analysis; format: ADME, microsome; conditions: read-out: Drug metabolism
Outline: (§1)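 Compound incubated 15 min with human or mouse liver microsomes; stability expressed as percent turnover (metabolised) at 15 min.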

[5] = Drug metabolism in mouse liver microsomes at 1 uM after 15 mins by LC-MS/MS analysis; format: ADME, microsome; conditions: read-out: Drug metabolism; outline: as §1
[6] = Kinetic solubility of the compound at pH 7.4 after 4 hrs by UPLC-UV analysis; format: physicochemical; conditions: buffer, read-out: Kinetic_solubility

Row | Structure (SMILES) | EC50 (HBV genotype D) | Ratio (Hepatitis B virus [1]) | CC50 at 96 h [2] | EC50 (Hepatitis B virus [3]) | metabolised at 0.25 h, 1 µM [4] | metabolised at 0.25 h, 1 µM [5] | solubility kinetic at 4 h [6]
1 | CC(C)(C)NS(=O)(=O)c1cccc(C(=O)Nc2ccc(F)cc2)c1 | 1.24 µM | 0.9 | 52.5 µM | 2.28 µM | 15% | 31% | 1 µM (≈ 0.35 µg/mL)
2 | CN1CCC(NS(=O)(=O)c2cccc(C(=O)Nc3ccc(F)cc3)c2)CC1 | 5.3 µM | 4.2 | > 100 µM | 16 µM | 10% | 13% | 94 µM (≈ 36.8 µg/mL)
3 | O=C(Nc1ccc(F)cc1)c1cccc(S(=O)(=O)N[C@H]2CCOC2)c1 | 0.54 µM | – | > 100 µM | 1.36 µM | 32% | 29% | > 100 µM
4 | O=C(Nc1ccc(F)cc1)c1cccc(S(=O)(=O)N2CCCC2)c1 | 4.53 µM | – | 96.9 µM | 3.03 µM | 44% | 96% | 48 µM (≈ 16.7 µg/mL)
5 | O=C(Nc1ccccc1)c1cc(S(=O)(=O)NC2CCCCC2)ccc1F | 0.66 µM | 0.1 | > 25 µM | 0.6 µM | 63% | 100% | 21 µM (≈ 7.91 µg/mL)
6 | Cc1ccc(NC(=O)c2cccc(S(=O)(=O)NC3CCCC3)c2)cc1F | 1.99 µM | – | > 25 µM | 15.3 µM | 67% | 99% | 12 µM (≈ 4.52 µg/mL)
7 | CN(C1CCCC1)S(=O)(=O)c1cccc(C(=O)Nc2ccc(F)cc2)c1 | 2.6 µM | – | 23.8 µM | 11.1 µM | 98% | 100% | 19 µM (≈ 7.15 µg/mL)
8 | CCC(CC)NS(=O)(=O)c1cccc(C(=O)Nc2ccc(F)cc2)c1 | 0.75 µM | – | 40.3 µM | 3.63 µM | 53% | 99% | 15 µM (≈ 5.47 µg/mL)
9 | O=C(Nc1ccc(F)cc1)c1cccc(S(=O)(=O)NC2CCC2)c1 | 0.83 µM | – | 57.7 µM | 0.9 µM | 51% | 99% | 84 µM (≈ 29.3 µg/mL)
10 | CC(=O)N1CCC(NS(=O)(=O)c2cccc(C(=O)Nc3ccc(F)cc3)c2)CC1 | 6.77 µM | 2.9 | > 100 µM | 4.68 µM | 0% | 23% | > 100 µM
11 | O=C(Nc1ccc(F)cc1)c1cccc(NC(=O)C2CCCCC2)c1 | 62.2 µM | 7.2 | 57.7 µM | > 25 µM | 55% | 87% | 7 µM (≈ 2.38 µg/mL)
12 | O=C(Nc1ccc(F)cc1)c1cc(S(=O)(=O)NC2CCCCC2)ccc1F | 0.78 µM | 0.3 | > 50 µM | 1.3 µM | 61% | 79% | 58 µM (≈ 22.9 µg/mL)
13 | O=C(Nc1ccc(F)cc1)c1cc(S(=O)(=O)NC2CCCC2)ccc1F | 0.36 µM | – | > 25 µM | 0.66 µM | 36% | 77% | 82 µM (≈ 31.2 µg/mL)
14 | CN(c1cccc(C(=O)Nc2ccc(F)cc2)c1)S(=O)(=O)C1CCCC1 | 7.5 µM | 2 | 43.2 µM | 16.3 µM | 86% | 99% | 53 µM (≈ 20 µg/mL)
15 | O=C(Nc1ccc(F)cc1)c1cccc(NS(=O)(=O)C2CCCC2)c1 | 1.2 µM | – | > 50 µM | 1.2 µM | 4% | 93% | 92 µM (≈ 33.3 µg/mL)
16 | CC[C@H](C)NS(=O)(=O)c1cccc(C(=O)Nc2ccc(F)cc2)c1 | 0.75 µM | – | 39.6 µM | 8.63 µM | 18% | 82% | 92 µM (≈ 32.2 µg/mL)
17 | O=C(Nc1ccc(F)cc1)c1cccc(S(=O)(=O)N2CCOCC2)c1 | 8.49 µM | 0.6 | > 100 µM | 11 µM | 27% | 69% | > 100 µM
18 | O=C(Nc1ccc(F)cc1)c1cccc(S(=O)(=O)N2CCCCC2)c1 | 4.5 µM | 0.4 | 70.4 µM | 2.7 µM | 65% | 99% | 9 µM (≈ 3.26 µg/mL)
19 | O=C(Nc1ccc(F)cc1)c1cccc(S(=O)(=O)NC2CCOCC2)c1 | 0.93 µM | – | > 100 µM | 1.67 µM | 14% | 48% | > 100 µM
20 | CC[C@@H](C)NS(=O)(=O)c1cccc(C(=O)Nc2ccc(F)cc2)c1 | 0.34 µM | – | 46 µM | 0.89 µM | 21% | 88% | 59 µM (≈ 20.7 µg/mL)
21 | O=C(NCc1ccccc1)c1cc(S(=O)(=O)NC2CCCCC2)ccc1F | > 100 µM | 8.4 | 93.9 µM | – | 74% | – | 29 µM (≈ 11.3 µg/mL)
22 | CC(C)NS(=O)(=O)c1cccc(C(=O)Nc2ccc(F)cc2)c1 | 0.74 µM | – | 57.5 µM | 0.96 µM | 16% | 61% | > 100 µM
23 | O=C(NC1CCCCC1)c1cc(S(=O)(=O)NC2CCCCC2)ccc1F | 28.8 µM | – | > 25 µM | > 25 µM | – | – | –
24 | O=C(Nc1ccc(F)cc1)c1cccc(S(=O)(=O)NC2CCCCC2)c1 | – | 0.2 | > 25 µM | 0.58 µM | 69% | 93% | 43 µM (≈ 16.2 µg/mL)
25 | O=C(Nc1cccc(S(=O)(=O)NC2CCCCC2)c1)c1ccc(F)cc1 | 8 µM | – | > 25 µM | > 25 µM | 91% | 100% | 22 µM (≈ 8.28 µg/mL)
26 | O=C(Nc1cccc(F)c1)c1cccc(S(=O)(=O)NC2CCCC2)c1 | 0.27 µM | – | > 25 µM | 0.43 µM | 88% | 100% | 57 µM (≈ 20.7 µg/mL)
27 | O=C(Nc1ccc(F)cc1)c1cccc(S(=O)(=O)N[C@@H]2CCOC2)c1 | 1.18 µM | – | > 100 µM | 2.03 µM | 21% | 24% | > 100 µM
28 | O=C(Nc1ccc(F)cc1)c1cccc(S(=O)(=O)NC2CCCC2)c1 | 0.47 µM | – | 32.7 µM | 0.6 µM | 50% | 91% | 83 µM (≈ 30.1 µg/mL)
